Test results reported in ChEMBL document CHEMBL1153046, “Synthesis and antitumor activity of substituted triazolo[4,3-a]pyrimidin-6-sulfonamide with an incorporated thiazolidinone moiety” (2009).

Legend:
Assay type in all cases: functional
KM12 = experiment: Growth inhibition of human KM12 cells after 48 hrs by sulforhodamine B assay; conditions: KM12, 48 h
Summary of the method: (§1)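 NCI 60-cell-line panel. Cells are grown in RPMI1640 with 5% fetal calf serum and 2 mM L-glutamine, seeded at a density set by growth characteristics, and preincubated 24 h. Compound is tested at a minimum of five concentrations at 10-fold dilution, with 48 h continuous exposure. Viability is read by sulforhodamine B protein assay. GI50, TGI and LC50 come from dose-response curves.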

HL-60(TB) = experiment: Growth inhibition of human HL-60(TB) cells after 48 hrs by sulforhodamine B assay; conditions: HL-60, 48 h
Summary of the method: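 NCI 60-cell-line panel. Cells were grown in RPMI1640 with 5% fetal calf serum and 2 mM L-glutamine, seeded at a density suited to each line, and preincubated 24 h. Compounds were tested at a minimum of five concentrations at 10-fold dilutions over a 5-log range, with 48 h continuous exposure. Growth was read by sulforhodamine B protein staining, and GI50 was taken from dose-response curves.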

MDA-MB-231 = experiment: Growth inhibition of human MDA-MB-231 cells after 48 hrs by sulforhodamine B assay; conditions: MDA-MB-231, 48 h; summary of the method: as §1
OVCAR-8 = experiment: Growth inhibition of human OVCAR8 cells after 48 hrs by sulforhodamine B assay; conditions: OVCAR-8, 48 h; summary of the method: as §1
EKVX = experiment: Growth inhibition of human EKVX cells after 48 hrs by sulforhodamine B assay; summary of the method: as §1
SNB-19 = experiment: Growth inhibition of human SNB19 cells after 48 hrs by sulforhodamine B assay; conditions: SNB-19, 48 h
Summary of the method: (§2)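 NCI 60-cell-line panel (nine cancer types), with cells grown in RPMI1640 plus 5% fetal calf serum and 2 mM L-glutamine. Cells are seeded at a density that depends on the line and preincubated 24 h. Compounds are then applied at a minimum of five 10-fold dilutions over a 5-log range with 48 h continuous exposure. Viability is read by SRB protein assay, and GI50 is derived from dose-response curves in units of 10^-5 M.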

IGROV-1 = experiment: Growth inhibition of human IGROV1 cells after 48 hrs by sulforhodamine B assay; conditions: IGROV-1, 48 h; summary of the method: as §1
A498 = experiment: Growth inhibition of human A498 cells after 48 hrs by sulforhodamine B assay; conditions: A498, 48 h; summary of the method: as §1
SK-MEL-2 = experiment: Growth inhibition of human SK-MEL-2 cells after 48 hrs by sulforhodamine B assay; conditions: SK-MEL-2, 48 h; summary of the method: as §1
UACC-257 = experiment: Growth inhibition of human UACC257 cells after 48 hrs by sulforhodamine B assay; conditions: UACC-257, 48 h; summary of the method: as §2
K562 = experiment: Growth inhibition of human K562 cells after 48 hrs by sulforhodamine B assay; conditions: K562, 48 h; summary of the method: as §1
SF-295 = experiment: Growth inhibition of human SF295 cells after 48 hrs by sulforhodamine B assay; conditions: SF-295, 48 h; summary of the method: as §1
NCI-H226 = experiment: Growth inhibition of human NCI-H226 cells after 48 hrs by sulforhodamine B assay; conditions: NCI-H226, 48 h; summary of the method: as §1
U-251 = experiment: Growth inhibition of human U251 cells after 48 hrs by sulforhodamine B assay; conditions: U-251, 48 h; summary of the method: as §2
A549 = experiment: Growth inhibition of human A549 cells after 48 hrs by sulforhodamine B assay; conditions: A549, 48 h; summary of the method: as §1
MOLT-4 = experiment: Growth inhibition of human MOLT4 cells after 48 hrs by sulforhodamine B assay; conditions: MOLT-4, 48 h; summary of the method: as §1
[1] = Growth inhibition of human […] cells after 48 hrs by sulforhodamine B assay; summary of the method: as §1
MCF7 = experiment: Growth inhibition of human MCF7 cells after 48 hrs by sulforhodamine B assay; conditions: MCF7, 48 h; summary of the method: as §1
NCI-H322M = experiment: Growth inhibition of human NCI-H322M cells after 48 hrs by sulforhodamine B assay; summary of the method: as §1
SF-539 = experiment: Growth inhibition of human SF539 cells after 48 hrs by sulforhodamine B assay; conditions: SF-539, 48 h; summary of the method: as §1
DU-145 = experiment: Growth inhibition of human DU145 cells after 48 hrs by sulforhodamine B assay; conditions: DU-145, 48 h; summary of the method: as §1
COLO 205 = experiment: Growth inhibition of human COLO205 cells after 48 hrs by sulforhodamine B assay; conditions: COLO 205, 48 h; summary of the method: as §1
HCT-116 = experiment: Growth inhibition of human HCT116 cells after 48 hrs by sulforhodamine B assay; conditions: HCT-116, 48 h; summary of the method: as §1
HT-29 = experiment: Growth inhibition of human HT-29 cells after 48 hrs by sulforhodamine B assay; conditions: HT-29, 48 h; summary of the method: as §1
HCC 2998 = experiment: Growth inhibition of human HCC2998 cells after 48 hrs by sulforhodamine B assay; conditions: HCC 2998, 48 h; summary of the method: as §1
MDA-MB-435 = experiment: Growth inhibition of human MDA-MB-435 cells after 48 hrs by sulforhodamine B assay; conditions: MDA-MB-435, 48 h; summary of the method: as §1
NCI-H460 = experiment: Growth inhibition of human NCI-H460 cells after 48 hrs by sulforhodamine B assay; conditions: NCI-H460, 48 h; summary of the method: as §1
[2] = Growth inhibition of human Hs 578T cells after 48 hrs by sulforhodamine B assay; summary of the method: as §1
RXF 393 = experiment: Growth inhibition of human RXF393 cells after 48 hrs by sulforhodamine B assay; conditions: RXF 393, 48 h; summary of the method: as §1
CCRF-CEM = experiment: Growth inhibition of human CCRF-CEM cells after 48 hrs by sulforhodamine B assay; summary of the method: as §1
[3] = read-out: LC50 (the source's name)

In the case of COc1ccc(/C=N/c2nc3[nH]nc(C)n3c(=O)c2S(=O)(=O)NN2C(=O)C(CN3CCN(C)CC3)SC2c2cccs2)cc1 (stereo unspecified), the GI50 (KM12) is reported as 3.02 µM, the GI50 (HL-60(TB)) is reported as 3.41 µM and the LC50 (HL-60(TB)) is reported as 31.3 µM. The TGI (HL-60(TB)) was 7.04 µM, the GI50 (MDA-MB-231) was 3.25 µM and the LC50 (50% lethal concentration) (MDA-MB-231) was greater than 100 µM. It also gave a TGI (MDA-MB-231) of 42.2 µM, a GI50 (OVCAR-8) of 3.53 µM and a TGI (OVCAR-8) of 40.5 µM. The GI50 (EKVX) was 39.7 µM, the TGI (EKVX) was greater than 100 µM and the GI50 (SNB-19) was 7.14 µM. It also gave a TGI (SNB-19) greater than 100 µM, a GI50 (IGROV-1) of 780 nM and an LC50 (IGROV-1) greater than 100 µM. It also gave a TGI (IGROV-1) of 97.3 µM, a GI50 (A498) of 500 nM and an LC50 (concentration giving 50% net cell kill) (A498) greater than 100 µM. For the same molecule, the TGI (A498) was 3.2 µM, the GI50 (SK-MEL-2) was 5.55 µM and the LC50 (concentration killing 50% of cells) (SK-MEL-2) was greater than 100 µM. It also gave a TGI (SK-MEL-2) greater than 100 µM, a GI50 (UACC-257) of 2520 nM and an LC50 (UACC-257) greater than 100 µM. For the same molecule, the TGI (UACC-257) was greater than 100 µM, the GI50 (K562) was 2870 nM and the LC50 (K562) was 68.2 µM. For the same molecule, the TGI (K562) was 6.75 µM, the GI50 (SF-295) was 1020 nM and the LC50 (concentration killing 50% of cells) (SF-295) was greater than 100 µM. For the same molecule, the TGI (SF-295) was greater than 100 µM, the GI50 (NCI-H226) was 11.8 µM and the LC50 (concentration killing 50% of cells) (NCI-H226) was greater than 100 µM. It also gave a TGI (NCI-H226) greater than 100 µM, a GI50 (U-251) of 2510 nM and an LC50 (U-251) greater than 100 µM. The TGI (U-251) was greater than 100 µM, the GI50 (A549) was 3.65 µM and the TGI (A549) was greater than 100 µM. The GI50 (MOLT-4) was 2880 nM, the TGI (MOLT-4) was 18.3 µM and the CC50 (MOLT-4; [3]) was greater than 100 µM. For the same molecule, the GI50 [1] was 2560 nM, the TGI [1] was 8.21 µM and the CC50 [1, 3] was greater than 100 µM. It also gave a GI50 (MCF7) of 5.8 µM, a TGI (MCF7) greater than 100 µM and a GI50 (NCI-H322M) of 8.18 µM. For the same molecule, the TGI (NCI-H322M) was greater than 100 µM, the GI50 (SF-539) was 1770 nM and the LC50 (SF-539) was greater than 100 µM. It also gave a TGI (SF-539) of 5.58 µM, a GI50 (DU-145) of 5.22 µM and an LC50 (concentration giving 50% net cell kill) (DU-145) greater than 100 µM. For the same molecule, the TGI (DU-145) was greater than 100 µM, the GI50 (COLO 205) was 5.29 µM and the TGI (COLO 205) was 21 µM. It also gave a GI50 (HCT-116) of 1010 nM, an LC50 (concentration killing 50% of cells) (HCT-116) greater than 100 µM and a TGI (HCT-116) of 20 µM. For the same molecule, the GI50 (HT-29) was 1960 nM, the GI50 (HCC 2998) was 1340 nM and the LC50 (HCC 2998) was greater than 100 µM. It also gave a TGI (HCC 2998) of 16.8 µM, a GI50 (MDA-MB-435) of 320 nM and a TGI (MDA-MB-435) of 5.2 µM. For the same molecule, the GI50 (NCI-H460) was 8.2 µM, the TGI (NCI-H460) was greater than 100 µM and the GI50 [2] was 3.05 µM. The LC50 (concentration killing 50% of cells) [2] was greater than 100 µM, the TGI [2] was greater than 100 µM and the GI50 (RXF 393) was 2340 nM. The TGI (RXF 393) was greater than 100 µM, the CC50 (RXF 393; [3]) was greater than 100 µM and the GI50 (CCRF-CEM) was 3.52 µM. The TGI (CCRF-CEM) was 16.1 µM.
